This is an account of results in ChEMBL document CHEMBL4428023, “1,4-Dihydropyridines Active on the SIRT1/AMPK Pathway Ameliorate Skin Repair and Mitochondrial Function and Exhibit Inhibition of Proliferation in Cancer Cells” (J Med Chem, 2016).

Assay [1] deals with T1, NAD-dependent protein deacetylase sirtuin-1 (Homo sapiens) (UniProt Q96EB6).
T1 sequence (whole entry): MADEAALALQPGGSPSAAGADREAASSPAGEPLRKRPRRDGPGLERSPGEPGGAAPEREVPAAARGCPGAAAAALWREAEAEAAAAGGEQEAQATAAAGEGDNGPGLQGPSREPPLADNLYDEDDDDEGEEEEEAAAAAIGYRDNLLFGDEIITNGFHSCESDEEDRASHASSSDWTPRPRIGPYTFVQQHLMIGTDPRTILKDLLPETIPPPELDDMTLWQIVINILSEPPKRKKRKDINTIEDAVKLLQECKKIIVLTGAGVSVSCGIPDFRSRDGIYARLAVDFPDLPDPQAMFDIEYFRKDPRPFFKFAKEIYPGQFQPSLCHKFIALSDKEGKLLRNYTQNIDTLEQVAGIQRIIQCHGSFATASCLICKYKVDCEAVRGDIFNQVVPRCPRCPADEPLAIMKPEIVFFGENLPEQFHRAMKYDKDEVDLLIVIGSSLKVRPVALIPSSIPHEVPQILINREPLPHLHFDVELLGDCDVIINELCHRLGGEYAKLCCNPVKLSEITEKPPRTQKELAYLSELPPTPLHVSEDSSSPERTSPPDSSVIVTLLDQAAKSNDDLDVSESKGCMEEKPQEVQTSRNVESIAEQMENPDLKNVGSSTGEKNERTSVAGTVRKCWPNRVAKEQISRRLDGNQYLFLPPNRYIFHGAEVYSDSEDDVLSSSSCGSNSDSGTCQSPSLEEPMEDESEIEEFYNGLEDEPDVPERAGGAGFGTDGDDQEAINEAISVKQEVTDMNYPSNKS
Put plainly: Activation of full-length GST-tagged recombinant human SIRT1 assessed as enzyme activity obtained with subtraction of intrinsic fluorescence using p53-based untagged peptide as substrate at 50 uM after 30 mins by SIRTainty assay.

For assay [2], the target named is T1, NAD-dependent protein deacetylase sirtuin-1 (Homo sapiens). Put plainly: Activation of full-length GST-tagged recombinant human SIRT1 assessed as enzyme activity obtained without subtraction of intrinsic fluorescence using p53-based untagged peptide as substrate at 50 uM after 30 mins by SIRTainty assay.
For assay [3], the target named is 3',5'-cyclic-AMP phosphodiesterase 4D (Homo sapiens) (UniProt Q08499). Put plainly: Inhibition of recombinant human PDE4D assessed as phosphate release using cAMP as substrate at 50 uM after 60 mins by malachite green assay. In a few lines:
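Recombinant human PDE4D (20 mU) in 10 mM Tris-HCl pH 7.4 with cAMP substrate. Compounds at 50 µM in DMSO; rolipram 10 µM as positive control. Incubated 60 min at 37 °C, then phosphate release measured by malachite green absorbance at 620 nm. Mean of three determinations.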

The subject of a further assay is HaCaT. Put plainly: Activation of AMPK/SIRT1 in human HaCaT cells assessed as nitric oxide production at 1 uM incubated for 1 hr by DAF-2D staining-based fluorescence assay. The format is cell-based. In a few lines: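 HaCaT keratinocytes grown in DMEM with 10% FBS and antibiotics. Cells treated 1 h (single-point 1 µM; dose-response at 5, 25, 50 µM). 5 µM DAF-2D added to complete medium. Cells then washed in PBS, trypsinized and analysed by flow cytometry for DAF fluorescence (ex 485/em 538 nm). Read-out is % DAF-positive cells relative to DMSO control.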

Molecules are shown by their SMILES. Activity calls are given as the source filed them. No cut-off for these calls is given here.

Sequence of 3',5'-cyclic-AMP phosphodiesterase 4D (Homo sapiens) (Q08499 whole entry): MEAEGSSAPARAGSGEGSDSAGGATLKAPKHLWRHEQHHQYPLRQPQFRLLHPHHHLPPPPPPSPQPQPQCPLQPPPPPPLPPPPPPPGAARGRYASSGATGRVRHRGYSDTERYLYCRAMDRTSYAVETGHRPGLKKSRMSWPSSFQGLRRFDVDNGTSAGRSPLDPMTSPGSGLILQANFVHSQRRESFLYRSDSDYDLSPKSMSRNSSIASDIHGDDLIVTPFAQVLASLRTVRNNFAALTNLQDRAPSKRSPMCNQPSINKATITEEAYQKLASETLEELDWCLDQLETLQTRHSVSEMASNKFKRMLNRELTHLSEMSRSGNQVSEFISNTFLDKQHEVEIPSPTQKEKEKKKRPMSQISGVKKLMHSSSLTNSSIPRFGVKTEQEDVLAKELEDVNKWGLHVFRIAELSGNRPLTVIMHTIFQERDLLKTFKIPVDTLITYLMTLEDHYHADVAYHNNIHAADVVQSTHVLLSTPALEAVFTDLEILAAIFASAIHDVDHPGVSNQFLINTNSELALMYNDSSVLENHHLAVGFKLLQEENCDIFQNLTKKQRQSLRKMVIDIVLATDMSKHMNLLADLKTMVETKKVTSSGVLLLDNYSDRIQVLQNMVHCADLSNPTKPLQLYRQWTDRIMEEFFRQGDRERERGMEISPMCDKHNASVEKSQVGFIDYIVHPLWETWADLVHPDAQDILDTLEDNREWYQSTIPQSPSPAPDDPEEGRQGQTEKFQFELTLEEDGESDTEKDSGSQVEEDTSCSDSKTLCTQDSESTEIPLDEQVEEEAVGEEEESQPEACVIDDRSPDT

For `CCOC(=O)C1=CN(S(=O)(=O)c2ccccc2)C=C(C(=O)OCC)C1c1ccccc1`, the Activity was 130% in assay [1] and 169% in assay [2]. On the same counts, the results for `O=C(O)C1=CN(Cc2ccccc2)C=C(C(=O)O)C1c1cncs1` are 128% and 172%.

Regarding `CCOC(=O)C1=CN(Cc2ccccc2)C=C(C(=O)OCC)C1c1ccc2ccccc2c1`, the Activity in assay [1] came out at 100%; in assay [2], 282%. For `CCOC(=O)C1=CN(C(=O)c2ccccc2)C=C(C(=O)OCC)C1c1ccc(OC)cc1`, in that order: 131% and 173%. On the same counts, the results for `O=C(O)C1=CN(Cc2ccccc2)C=C(C(=O)O)C1c1cccc2ccccc12` are 94% and 108%. For `NC(=O)C1=CN(Cc2ccccc2)C=C(C(N)=O)C1c1cnc2ccccc2c1`, the values for the Activity in assay [1] and in assay [2] were 147% and 197%, respectively.

Take `CCOC(=O)C1=CN(C(=O)c2ccc3ccccc3c2)C=C(C(=O)OCC)C1c1ccccc1`: the Activity in assay [1] came to 207%; in assay [2] it was 235%. For the same compound, the inhibition entry in assay [3] was “inactive”. Take `CCOC(=O)C1=CN(Cc2ccccc2)C=C(C(=O)OCC)C1c1cccc2ccccc12`: the Activity in assay [2] was found to be 187%. As to `CCOC(=O)C1=CN(Cc2ccccc2)C=C(C(=O)OCC)C1c1cncs1`, the Activity in assay [1] is 133%; in assay [2], 221%. On the same counts, the results for `CC1=C(C(=O)O)C(c2ccccc2)C(C(=O)O)=C(C)N1Cc1ccccc1` are 102% and 103%. As to `NC(=O)C1=CN(Cc2ccccc2)C=C(C(N)=O)C1c1cc2ccccc2s1`, the Activity in assay [1] came out at 37%; in assay [2], 127%. Take `CCOC(=O)C1=CN(C(=O)c2ccccc2)C=C(C(=O)OCC)C1c1ccccc1OC`: the figures for the Activity in assay [1] and in assay [2] were 127% and 170%, respectively. As for `O=C(O)C1=CN(Cc2ccccc2)C=C(C(=O)O)C1c1ccc2ccccc2c1`, the Activity in assay [2] came out at 116%. Regarding `CCOC(=O)C1=CN(Cc2ccccc2)C=C(C(=O)OCC)C1c1cccs1`, the values for the Activity in assay [1] and in assay [2] were 117% and 246%, respectively.

Turning to `NC(=O)C1=CN(Cc2ccccc2)C=C(C(N)=O)C1c1ccc2ccccc2c1`, the Activity is 67% in assay [1] and 128% in assay [2]. On the same counts, the results for `CCOC(=O)C1=CN(C(=O)OCc2ccccc2)C=C(C(=O)OCC)C1c1ccccc1` are 158% and 206%.

Consider `CCOC(=O)C1=CN(C(=O)c2ccccc2)C=C(C(=O)OCC)C1c1cccc(C)c1`, for which the Activity in assay [1] worked out at 140%; in assay [2], 186%. Take `O=C(O)C1=CN(Cc2ccccc2)C=C(C(=O)O)C1c1cc2ccccc2s1`: the Activity in assay [1] is 7%; in assay [2], 38%.

On to `NC(=O)C1=CN(Cc2ccccc2)C=C(C(=O)O)C1c1ccccc1` (stereo not drawn), for which the results for the Activity in assay [1] and in assay [2] were 160% and 149%, respectively.

Turning to `CCOC(=O)C1=CN(C(=O)c2ccccc2)C=C(C(=O)OCC)C1c1ccc(Cl)cc1`, the Activity in assay [1] turned out to be 191%; in assay [2] it was 231%. For the compound `CCOC(=O)C1=CN(C(=O)c2ccccc2)C=C(C(=O)OCC)C1c1ccccc1Cl`, the Activity is 143% in assay [1] and 184% in assay [2]. As to `CCOC(=O)C1=CN(Cc2ccccc2)C=C(C(=O)OCC)C1c1nccs1`, the results for the Activity in assay [1] and in assay [2] were 282% and 300%, respectively. In addition, in the assay on HaCaT, the result was Active. Consider `NC(=O)C1=CN(Cc2ccccc2)C=C(C(N)=O)C1c1cncs1`, for which the Activity in assay [1] came out at 165%; in assay [2], 194%. For the compound `CC1=C(C(N)=O)C(c2ccccc2)C(C(N)=O)=C(C)N1Cc1ccccc1`, the Activity in assay [1] and in assay [2] was 110% throughout. Regarding `NC(=O)C1=CN(Cc2ccccc2)C=C(C(N)=O)C1c1ccsc1`, the figures for the Activity in assay [1] and in assay [2] were 97% and 218%, respectively. For the compound `NC(=O)C1=CN(Cc2ccccc2)C=C(C(N)=O)C1c1cccc2ccccc12`, in assay [2], the Activity is 145%.

On to `NC(=O)C1=CN(Cc2ccccc2)C=C(C(N)=O)C1c1ccc(-c2ccccc2)cc1`, for which, in assay [2], the Activity turned out to be 96%. Turning to `NC(=O)C1=CN(Cc2ccccc2)C=C(C(N)=O)C1c1nccs1`, the Activity in assay [1] is 188%; in assay [2] it was 231%. With `CCOC(=O)C1=CN(C(=O)c2ccccc2)C=C(C(=O)OCC)C1c1cccc(OC)c1`, the Activity amounted to 117% in assay [1] and 156% in assay [2].

For the compound `O=C(O)C1=CN(Cc2ccccc2)C=C(C(=O)O)C1c1ccsc1`, the Activity in assay [1] is 45%; in assay [2], 56%. Regarding `CCOC(=O)C1=CN(C(=O)c2cnc3ccccc3n2)C=C(C(=O)OCC)C1c1ccccc1`, the figures for the Activity in assay [1] and in assay [2] were 165% and 206%, respectively. With `CCOC(=O)C1=CN(Cc2ccccc2)C=C(C(N)=O)C1c1ccccc1` (stereo not drawn), the Activity in assay [1] worked out at 108%; in assay [2], 198%. For `CCOC(=O)C1=C(C)N(Cc2ccccc2)C(C)=C(C(=O)OCC)C1c1ccccc1`, in that order: 114% and 114%. As to `O=C(O)C1=CN(Cc2ccccc2)C=C(C(=O)O)C1c1ccc(-c2ccccc2)cc1`, the Activity in assay [1] and in assay [2] was 285% each time. Also, in assay [3], the inhibition result is “inactive”. Regarding `NC(=O)C1=CN(Cc2ccccc2)C=C(C(N)=O)C1c1cccs1`, the values for the Activity in assay [1] and in assay [2] were 49% and 55%, respectively. In the case of `CCOC(=O)C1=CN(C(=O)c2cccc3ccccc23)C=C(C(=O)OCC)C1c1ccccc1`, the Activity in assay [2] is 179%. Consider `CCOC(=O)C1=CN(Cc2ccccc2)C=C(C(=O)O)C1c1ccccc1` (stereo not drawn), for which the Activity stood at 105% in assay [1] and 196% in assay [2]. With `O=C(Nc1ccccc1-c1cn2c(CN3CCNCC3)csc2n1)c1cnc2ccccc2n1`, the Activity in assay [2] worked out at 209%.

For `O=C(O)C1=CN(Cc2ccccc2)C=C(C(=O)O)C1c1nccs1`, the Activity turned out to be 132% in assay [1] and 174% in assay [2]. As for `CCOC(=O)C1=CN(Cc2ccccc2)C=C(C(=O)OCC)C1c1cnc2ccccc2c1`, the Activity came out at 283% in assay [1] and 324% in assay [2]. Besides, in the assay on HaCaT, the outcome was Active. `CCOC(=O)C1=CN(C(=O)c2ccccc2)C=C(C(=O)OCC)C1c1ccccc1C`: the values for the Activity in assay [1] and in assay [2] were 140% and 183%, respectively. For the compound `N#CC1=CN(Cc2ccccc2)C=C(C#N)C1c1ccccc1`, the values for the Activity in assay [1] and in assay [2] were 152% and 193%, respectively. In the case of `O=C(O)C1=CN(Cc2ccccc2)C=C(C(=O)O)C1c1cccs1`, the Activity in assay [1] and in assay [2] was 21% each time.

With `CCOC(=O)C1=CN(C(=O)c2ccccc2)C=C(C(=O)OCC)C1c1ccc(C)cc1`, the Activity in assay [1] was 103%; in assay [2], 144%.

With `O=C(O)C1=CN(Cc2ccccc2)C=C(C(=O)O)C1c1cnc2ccccc2c1`, the Activity in assay [1] is 167%; in assay [2] it was 209%.

With `CCOC(=O)C1=CN(Cc2ccccc2)C=C(C(=O)OCC)C1c1cc2ccccc2s1`, the Activity in assay [1] was determined as 39%; in assay [2], 139%. In the case of `CCOC(=O)C1=CN(C(=O)c2ccccc2)C=C(C(=O)OCC)C1c1cccc(Cl)c1`, the Activity in assay [1] amounted to 127%; in assay [2], 163%. For `CCOC(=O)C1=CN(Cc2ccccc2)C=C(C(=O)OCC)C1c1ccc(-c2ccccc2)cc1`, the Activity in assay [1] and in assay [2] was 61% throughout.

On to `NC(=O)C1=CN(Cc2ccccc2)C=C(C(N)=O)C1c1ccco1`, for which the Activity in assay [1] is 62%; in assay [2], 77%. For the compound `CCOC(=O)C1=CN(C(=O)c2cnccn2)C=C(C(=O)OCC)C1c1ccccc1`, the Activity is 171% in assay [1] and 242% in assay [2].
